High-throughput results from PubChem.
TRPC4 PAM = allosterically enhances the mouse TRPC4 cation channel | Q9QUQ5 | HEK293 TRPC4beta/mu-opioid, DAMGO EC20, Fluo-4 Ca2+ flux; hits give high values | B-score at 10 µM | 310,000 tested, 0.42% active | AID 2227;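 active = B-score of calcium response area above 5 SD of library B-scores, with initial fluorescence ratio within 5 SD of library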;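 note: B-score of integrated fluorescence ratio over time as area under calcium response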
Target sequence (Q9QUQ5 whole entry, looked up): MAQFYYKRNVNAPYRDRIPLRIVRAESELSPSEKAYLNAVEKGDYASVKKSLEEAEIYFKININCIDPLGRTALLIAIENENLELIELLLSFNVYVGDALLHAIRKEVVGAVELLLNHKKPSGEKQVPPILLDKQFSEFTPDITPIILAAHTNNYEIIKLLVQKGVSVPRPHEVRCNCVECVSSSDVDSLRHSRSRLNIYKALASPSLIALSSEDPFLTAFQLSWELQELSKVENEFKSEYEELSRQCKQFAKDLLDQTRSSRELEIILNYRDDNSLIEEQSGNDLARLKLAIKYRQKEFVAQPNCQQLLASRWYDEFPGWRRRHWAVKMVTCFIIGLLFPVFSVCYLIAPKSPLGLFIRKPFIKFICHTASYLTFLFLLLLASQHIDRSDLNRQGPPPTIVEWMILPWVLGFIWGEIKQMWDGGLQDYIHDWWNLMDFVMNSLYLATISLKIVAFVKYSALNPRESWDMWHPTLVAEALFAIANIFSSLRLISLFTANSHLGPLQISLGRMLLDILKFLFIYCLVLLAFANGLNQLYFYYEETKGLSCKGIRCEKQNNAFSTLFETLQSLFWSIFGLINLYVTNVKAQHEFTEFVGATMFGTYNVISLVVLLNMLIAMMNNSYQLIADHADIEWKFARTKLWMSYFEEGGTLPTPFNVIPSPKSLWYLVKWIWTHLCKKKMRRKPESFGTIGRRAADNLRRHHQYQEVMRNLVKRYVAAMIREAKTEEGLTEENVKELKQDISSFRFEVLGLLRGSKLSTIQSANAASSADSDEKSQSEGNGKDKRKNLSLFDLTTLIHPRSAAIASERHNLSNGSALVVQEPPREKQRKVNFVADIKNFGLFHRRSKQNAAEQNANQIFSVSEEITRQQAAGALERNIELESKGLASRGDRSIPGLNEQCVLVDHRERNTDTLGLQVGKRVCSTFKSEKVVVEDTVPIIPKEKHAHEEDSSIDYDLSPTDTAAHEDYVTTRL
TRPC6 inhibitor = inhibitors of mouse TRPC6 channel; B-score at 10 µM; 310,000 tested, 1.1% active; HEK293-TRPC6, membrane potential dye, ACh-evoked depolarization; hits give low values; AID 2553;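 active = B-score under library mean minus 3 SD, initial fluorescence not abnormally high, positive integrated signal ratio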;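 note: B-score derived from integrated fluorescence ratio over the kinetic read; more negative B-score means stronger inhibition of depolarization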
TRPC6 activator = activators of mouse TRPC6 channel | AID 2550 | B-score at 10 µM | Q61143 | 310,000 tested, 0.13% active | HEK293-TRPC6 membrane potential dye fluorescence; hits give high values;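 active = B-score of the integrated fluorescence ratio above library mean plus 3 SD, and starting fluorescence ratio within library mean plus 5 SD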;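 note: higher score means more depolarization so channel activation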
TRPC4 agonist = activators of mouse TRPC4 channel | 310,000 tested, 0.49% active | B-score at 10 µM | HEK293 TRPC4beta/mu-opioid, Fluo4 calcium fluorescence; hits give high values;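 active = B-score above 5 SD of library B-scores, and initial fluorescence ratio not above library mean plus 5 SD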;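 note: positive B-score marks a calcium rise read as TRPC4 activation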
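Assay system: HEK293 stable line with TRPC4beta plus mu-opioid receptor. Times: dye 45 min RT, read 110 s. Measured by: kinetic Fluo4 calcium fluorescence. Measure: B score of integrated ratio. Controls: assay buffer as low control, maximal DAMGO as high control.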
TRPC4 inh = inhibitors of mouse TRPC4 channel; B-score at 10 µM; HEK293 TRPC4beta/mu-opioid, DAMGO-evoked Fluo4 calcium flux; hits give low values; AID 2247; 300,000 tested, 0.39% active; Q9QUQ5;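 active = B-score over 3 SD under the library average, no early fluorescence shift, positive overall ratio signal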
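test system = HEK293 cells with stable TRPC4beta plus mu-opioid receptor expression | detection = Fluo4 Ca2+ flux fluorescence | read-out = integrated fluorescence ratio relative to baseline, converted to per-well B score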
TRPC4 spec 2 = second check of whether TRPC6 inhibitors also affect mouse TRPC4. AID 2776. 920 tested, 42% active. HEK293 TRPC4/MOR, membrane potential dye fluorescence; channel activated by saturating DAMGO dose. inhibition, % at 10 µM. shares compounds with TRPC6 inhibitor;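 active = compounds whose fluorescence signal differed from control wells by over 3 SD, either direction, in both duplicate plates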
TRPC4 spec = mouse TRPC4 off-target activity of TRPC6 inhibitors. HEK293 TRPC4/mu-opioid, membrane potential fluorescence. activity change, negative = inhibition, % at 10 µM. shares compounds with TRPC6 inhibitor. AID 2777. 920 tested, 61% active;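 active = rise or fall in signal beyond 3 SD of buffer-only wells in both replicate plates, either sign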;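 note: integrated kinetic ratio of fluorescence range over baseline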
HEK293 MPD ctr 2-1 = second check of TRPC6 inhibitor effects in parental HEK293 cells | signal change vs control, % at 10 µM | shares compounds with TRPC6 inhibitor | 920 tested, 31% active | parental HEK293 membrane potential dye fluorescence; maximal acetylcholine challenge after compound addition;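 active = membrane potential signal moving either way by over 3 SD of the maximum-effect control, in both duplicate plates, meaning non-specific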
HEK293 MPD ctr-1 = parental HEK293 nonspecific activity of TRPC6 inhibitors; shares compounds with TRPC6 inhibitor; parental HEK293 membrane potential dye fluorescence; membrane potential signal change, % at 10 µM; 920 tested, 60% active;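 active = membrane potential signal shifting up or down by more than 3 SD of buffer-only wells, on both duplicate plates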
HEK293 MPD ctr-2 = counter-screen for TRPC6 modulators: effect in parental HEK293 cells; shares compounds with TRPC6 inhibitor; membrane potential signal change, % at 10 µM; 2,400 tested, 51% active; membrane potential dye fluorescence;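 active = membrane potential signal moves up or down beyond 5 SD from buffer-only wells, on both duplicate plates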
HEK293 MPD ctr 2-2 = second counter-screen for TRPC6 modulators: effect in parental HEK293 cells. AID 488926. 2,400 tested, 14% active. membrane potential dye fluorescence; after compound, maximal acetylcholine stimulation. inhibition, % at 10 µM. shares compounds with TRPC6 inhibitor;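 active = membrane potential signal drops by more than 5 SD from the mean control signal, in both duplicate plates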;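 note: plate controls were acetylcholine ECmax control wells for no effect and buffer only wells for full effect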
TRPC4 ctr mod = mouse TRPC4 off-target activity of TRPC6 modulators | 2,400 tested, 69% active | HEK293 TRPC4/mu-opioid, membrane potential fluorescence | shares compounds with TRPC6 inhibitor | percent change from control (negative = decrease, positive = increase), % at 10 µM | AID 488927;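 active = membrane potential signal moved up or down beyond 5 SD of buffer control wells, in both duplicate plates, actives on both sides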;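 note: plate controls were assay buffer wells for no effect and DAMGO maximal-effect wells for full effect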
TRPC4 ctr inh 2 = mouse TRPC4 off-target activity of TRPC6 modulators, second screen. shares compounds with TRPC6 inhibitor. HEK293 TRPC4/mu-opioid, membrane potential dye fluorescence; stimulated with maximal-effect DAMGO. inhibition, % at 10 µM. 2,400 tested, 55% active. AID 488928;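 active = drop in membrane potential signal beyond 5 SD of the control wells in both duplicate plates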;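 note: TRPC4 counter screen for TRPC6 hits run under conditions tuned for TRPC6 not TRPC4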
TRPC6 block conf = confirmation of mouse TRPC6 inhibitors; shares compounds with TRPC6 inhibitor; HEK293-TRPC6, membrane potential dye, ACh-evoked depolarization; inhibition, % at 10 µM; 3,300 tested, 43% active;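 active = fluorescence ratio falls more than 5 SD below the full-stimulation control mean, in both duplicate runs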;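 note: integrated fluorescence ratio of peak minus minimum over baseline after agonist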
TRPC6 act confirm = confirmation of mouse TRPC6 activators | 2,800 tested, 11% active | shares compounds with TRPC6 inhibitor | HEK293-TRPC6 membrane potential dye fluorescence, FDSS | AID 488961 | activation, % at 10 µM;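 active = ratio signal rise beyond 5 SD above unstimulated control wells' mean, seen in both duplicate runs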;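 note: plate controls were buffer EC0 wells for no effect and acetylcholine ECmax response for full effect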
Starred values were filed as active, the others as inactive. Only some compounds are listed: those with a hit (about 2.3% of all), similar ones and a draw of the others.

`NCCc1nc2ccccc2s1` gave TRPC4 PAM inactive, TRPC6 inhibitor inactive, TRPC6 activator inactive, TRPC4 agonist inactive and TRPC4 inh inactive.
CN(C)C(Cc1ccccc1)C(=O)c1ccc(-c2ccccc2)cc1 (stereo not given) was read as TRPC4 PAM inactive, TRPC6 inhibitor inactive, TRPC6 activator inactive, TRPC4 agonist inactive and TRPC4 inh inactive.
c1ccc2c(c1)CC1CNCc3cccc(c31)S2 (stereo not given) was read as TRPC4 PAM inactive, TRPC6 inhibitor -7.08*, TRPC6 activator inactive, TRPC4 agonist inactive, TRPC4 inh inactive, TRPC4 spec 2 62.0%*, TRPC4 spec inactive, HEK293 MPD ctr 2-1 inactive, HEK293 MPD ctr-1 inactive, TRPC6 block conf 66.2%* and TRPC6 act confirm inactive.
COc1ccc2c3c([nH]c2c1)C(C)NCC3 (stereo not given) was read as TRPC4 PAM inactive, TRPC6 inhibitor inactive, TRPC6 activator inactive, TRPC4 agonist inactive and TRPC4 inh inactive.
`O=[N+]([O-])c1ccccc1CNCCc1c[nH]c2ccccc12` gave TRPC4 PAM inactive, TRPC6 inhibitor -5.55*, TRPC6 activator inactive, TRPC4 agonist inactive, TRPC4 inh inactive, HEK293 MPD ctr-2 inactive, HEK293 MPD ctr 2-2 inactive, TRPC4 ctr mod inactive, TRPC4 ctr inh 2 42.5%*, TRPC6 block conf inactive and TRPC6 act confirm inactive.
Screening Cc1ccccc1N1C(=O)CC(=O)NC1=O returned TRPC4 PAM inactive, TRPC6 inhibitor inactive, TRPC6 activator inactive, TRPC4 agonist inactive and TRPC4 inh inactive.
For Cc1ccc(-c2cc(-c3ccc(C)cc3)[n+](-c3ccccc3)c(-c3ccc(C)cc3)c2)cc1 the results were TRPC4 PAM inactive, TRPC6 inhibitor -8.66*, TRPC6 activator inactive, TRPC4 agonist 82*, TRPC4 inh inactive, TRPC4 spec 2 41.0%*, TRPC4 spec 3.5%*, HEK293 MPD ctr 2-1 inactive, HEK293 MPD ctr-1 6.0%*, TRPC6 block conf 101.4%* and TRPC6 act confirm inactive.
C=C(C)CN1CC[C@]23c4c5ccc(O)c4O[C@H]2c2[nH]c4ccccc4c2C[C@@]3(O)C1C5 was read as TRPC4 PAM inactive, TRPC6 inhibitor inactive, TRPC6 activator inactive, TRPC4 agonist inactive and TRPC4 inh inactive.
Screening Cc1ccc(-c2cc(-c3ccc(C)cc3)[n+](C)o2)cc1 returned TRPC4 PAM inactive, TRPC6 inhibitor inactive, TRPC6 activator inactive, TRPC4 agonist inactive and TRPC4 inh inactive.
For Cc1ccc(-c2cc(-c3ccccc3)cc(-c3ccccc3)[n+]2-c2ccccc2)cc1 the results were TRPC4 PAM 33*, TRPC6 inhibitor -9.6*, TRPC6 activator inactive, TRPC4 agonist inactive, TRPC4 inh inactive, TRPC4 spec 2 54.0%*, TRPC4 spec 14.1%*, HEK293 MPD ctr 2-1 inactive, HEK293 MPD ctr-1 8.2%*, TRPC6 block conf 95.8%* and TRPC6 act confirm inactive.
`CN(C)c1cc(N)c2c(n1)CCC2` (tested in a mixture with another compound) gave TRPC4 PAM inactive, TRPC6 inhibitor -6.39*, TRPC6 activator inactive, TRPC4 agonist inactive, TRPC4 inh inactive, HEK293 MPD ctr-2 -271.0%*, HEK293 MPD ctr 2-2 inactive, TRPC4 ctr mod -39.5%*, TRPC4 ctr inh 2 40.5%*, TRPC6 block conf inactive and TRPC6 act confirm inactive.
For CN1CCC(O)(c2ccc(Cl)cc2)C(C(=O)c2ccc(Cl)cc2)C1 (stereo not given) the results were TRPC4 PAM inactive, TRPC6 inhibitor -5.44*, TRPC6 activator inactive, TRPC4 agonist inactive, TRPC4 inh inactive, HEK293 MPD ctr-2 inactive, HEK293 MPD ctr 2-2 inactive, TRPC4 ctr mod inactive, TRPC4 ctr inh 2 35.0%*, TRPC6 block conf inactive and TRPC6 act confirm inactive.
Screening CN1CC(C(=O)c2ccc(Cl)cc2)C(c2ccc(N(C)C)cc2)C1 (stereo not given) returned TRPC4 PAM inactive, TRPC6 inhibitor -6.46*, TRPC6 activator inactive, TRPC4 agonist inactive, TRPC4 inh inactive, HEK293 MPD ctr-2 inactive, HEK293 MPD ctr 2-2 inactive, TRPC4 ctr mod inactive, TRPC4 ctr inh 2 50.0%*, TRPC6 block conf 50.5%* and TRPC6 act confirm inactive.
Screening O=[N+]([O-])c1ccc(N2CCCNCC2)c2ncccc12 returned TRPC4 PAM inactive, TRPC6 inhibitor -11.3*, TRPC6 activator inactive, TRPC4 agonist 138*, TRPC4 inh inactive, HEK293 MPD ctr-2 -444.5%*, HEK293 MPD ctr 2-2 110.5%*, TRPC4 ctr mod -51.5%*, TRPC4 ctr inh 2 79.0%*, TRPC6 block conf 96.5%* and TRPC6 act confirm inactive.
`Cc1cc(C)[n+](CCCC[n+]2c(C)cc(C)cc2C)c(C)c1` gave TRPC4 PAM inactive, TRPC6 inhibitor -8.89*, TRPC6 activator inactive, TRPC4 agonist inactive, TRPC4 inh inactive, HEK293 MPD ctr-2 -437.5%*, HEK293 MPD ctr 2-2 98.5%*, TRPC4 ctr mod -70.5%*, TRPC4 ctr inh 2 59.0%*, TRPC6 block conf 66.0%* and TRPC6 act confirm inactive.
